In one experiment the target is T1, p38γ (Homo sapiens, UniProt P53778).
T1 sequence (P53778 1-367): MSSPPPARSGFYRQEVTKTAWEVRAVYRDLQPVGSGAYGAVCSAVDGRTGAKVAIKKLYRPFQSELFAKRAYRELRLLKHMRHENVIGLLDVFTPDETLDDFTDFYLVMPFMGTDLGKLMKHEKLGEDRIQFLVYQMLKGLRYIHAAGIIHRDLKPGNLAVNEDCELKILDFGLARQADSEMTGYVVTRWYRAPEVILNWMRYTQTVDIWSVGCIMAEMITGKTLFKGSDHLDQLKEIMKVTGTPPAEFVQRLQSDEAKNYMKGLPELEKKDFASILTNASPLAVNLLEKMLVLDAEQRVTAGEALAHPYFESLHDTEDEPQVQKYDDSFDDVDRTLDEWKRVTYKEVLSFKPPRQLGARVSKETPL
As to the kind of experiment: ADP-Glo in vitro kinase assay. The experiment is classed as biochemical. The following applies: for inhibition of p38γ kinase activity (in words): cell-free ADP-Glo, 1 μmol/L and 10 μmol/L, Figure 5c. A general note: In ADP-Glo the light output rises with the ADP produced.

The subject of another experiment is Hut78 cells. The experiment is classed as cell-based, human. Conditions: for reduction of Hut78 cell viability (in words): Figure 5a.
Another experiment deals with CTCL cells. As to the kind of experiment: Cell killing of CTCL cells. The experiment is classed as cell-based. The following applies: Homo sapiens, read-out: IC50 for cell killing on the CTCL cells. The method in brief:
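Hut78, HH and H9 CTCL cell lines were exposed to varying concentrations of test compound for 72 hours. Viability was read by CellTiterGlo and normalized to DMSO control. IC50 was derived from dose-response data. There were three independent experiments, each averaged from triplicates.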

Experimental findings from publication PMC7269016 (The Journal of investigative dermatology, 2018) are described below.

Entries after “also recorded” stand apart in the source; their conditions may differ. Bounds are passed on as bounds.

Take `Cc1nc(NC(=O)N2CCC[C@H]2C(N)=O)sc1-c1csc(C(C)(C)C)n1` [A66]: the “inhibition of p38γ kinase activity (in words)” value (shortened to “inhibition”) at p38γ is on record as “no inhibitory kinase activities against p38γ; also recorded: does not inhibit in vitro activity of p38γ”. Besides, in the experiment on Hut78 cells (up to approximately 10 μmol/L, 72 hours), the “influence on viability of Hut78 cells (in words)” value is listed as “no influence on the viability of Hut78 cells; also recorded: does not affect cell viability”.

For the molecule `Cn1c(=O)n(-c2ccc(C(C)(C)C#N)cc2)c2c3cc(-c4cnc5ccccc5c4)ccc3ncc21` [BEZ235], the “inhibition” value on p38γ was “no inhibitory kinase activities against p38γ”. Besides, the “reduction of Hut78 cell viability (in words)” value in the experiment on Hut78 cells is “only modest reduction of cell viability”.

As to `CS(=O)(=O)N1CCN(Cc2cc3nc(-c4cccc5[nH]ncc45)nc(N4CCOCC4)c3s2)CC1` [GDC0941], the “inhibition” value against p38γ was “no inhibitory kinase activities against p38γ”. Also, the “reduction of Hut78 cell viability (in words)” value in the experiment with Hut78 cells is reported as “only modest reduction of cell viability”.

In the case of `Cc1ccc(=O)n(-c2ccccc2)c1` [pirfenidone], the IC50 on p38γ and in the experiment with CTCL cells was over 125 µM each time.
